Results: ChEMBL document CHEMBL1649391, “A systematic protocol for the characterization of Hsp90 modulators” (Bioorg Med Chem, 2011)
Active and inactive are the calls of the source. No cut-off for these calls is given here.

What was measured:
[1] = target: Heat shock protein HSP 90-beta (Homo sapiens) (UniProt P08238); experiment: Inhibition of HSP90 in human MCF7 cells assessed as degradation of Hsp70 protein up to 50 uM after 48 hrs by Western blotting; type: cell-based
How it was run: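 MCF-7 cells were grown in DMEM/F-12 with nonessential amino acids, 2 mM glutamine, penicillin/streptomycin and 10% FBS at 37 °C and 5% CO2. Cells were seeded at 1×10⁶ per dish and left to attach overnight. They were then exposed to varying compound concentrations for 48 h, harvested, and Western blotted for Hsp90 client proteins and Hsp70.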

[2] = target: T1, Heat shock protein HSP 90 (Oryctolagus cuniculus) (UniProt P11500); experiment: Modulation proteolytic fingerprint of HSP90 in rabbit reticulocyte lysates at 10 uM after 5 mins by SDS-PAGE analysis in presence of 125 ug/ml of trypsin
T1 sequence (whole entry): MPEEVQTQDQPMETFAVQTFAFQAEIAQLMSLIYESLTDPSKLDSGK
How it was run: (§1)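 TnT rabbit reticulocyte lysate (50% v/v) with an ATP-regenerating system (10 mM creatine phosphate, 20 units/mL creatine phosphokinase) and 75 mM KCl. Drug or vehicle was added for 5 min at 37 °C, then the mix was chilled. TPCK-trypsin (0, 50 or 125 μg/ml) was added on ice for 6 min. Reactions were stopped by boiling in SDS sample buffer, then run on SDS-PAGE and Western blotted with antibodies to the Hsp90 N-terminus and C-terminus.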

[3] = target: Heat shock protein HSP 90-alpha (Homo sapiens) (UniProt P07900); experiment: Inhibition of human HSP90alpha expressed in yeast PP30 cells co-expressing HSF-lacZ reporter assessed as inhibition of heat stress-induced response at 100 uM after 3 hrs; type: cell-based
How it was run: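 Yeast PP30 carrying human Hsp90α as its sole Hsp90 was transformed with a 3×HSE-lacZ reporter and grown at 30 °C in uracil-dropout 2% glucose medium to 2–3×10⁶ cells/ml. Cells were treated with compound, then heat-shocked for 1 h at 39 °C. In lysates, β-galactosidase was read with ONPG in buffer Z pH 7.0 at 30 °C, stopped with Na2CO3, read at OD420 and normalized to protein.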

LNCaP [4] = experiment: Antiproliferative activity against human LNCAP cells; type: functional, cell-based
[5] = target: Heat shock protein HSP 90-beta (Homo sapiens) (UniProt P08238); experiment: Displacement of novobiocin bound sepharose from HSP90 after 5 mins by affinity chromatography analysis
How it was run: (§2)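 Lysate with the ATP-regenerating mix was preincubated for 5 min at 37 °C, then loaded onto novobiocin-epoxy-sepharose or onto geldanamycin-derivatized AffiGel beads blocked with BSA. Columns were washed with 20 volumes of buffer containing 0.15 M NaCl. Bound Hsp90 was eluted with a linear 0–5 mM compound gradient in the dark at 4 °C. Eluates were run on 12.5% SDS-PAGE and immunoblotted for Hsp90.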

[6] = target: Heat shock protein HSP 90-beta (Homo sapiens) (UniProt P08238); experiment: Inhibition of HSP90 binding to Cdc37 in human SKBR-3 cells by Western blotting; type: cell-based
How it was run: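 SKBr-3 cells were treated for 24 h at 0–10 μM. Cells were lysed in NP-40/molybdate Tris buffer pH 7.4 for 2 h at 4 °C, then centrifuged. Lysate protein (500 μg) was immunoprecipitated with anti-Hsp90 for 2 h, then with protein G agarose overnight at 4 °C. Washed precipitates were immunoblotted for Hsp90 and Cdc37.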

[7] = target: T1, Heat shock protein HSP 90 (Oryctolagus cuniculus); experiment: Modulation proteolytic fingerprint of HSP90 in rabbit reticulocyte lysates at 20 uM after 5 mins by SDS-PAGE analysis in presence of 125 ug/ml of trypsin; how it was run: as §1
[8] = target: Heat shock protein HSP 90-beta (Homo sapiens) (UniProt P08238); experiment: Displacement of geldanamycin bound sepharose from HSP90 after 5 mins by affinity chromatography analysis; how it was run: as §2
LNCaP [9] = experiment: Ratio of compound IC50 to KU135 IC50 for human LNCAP cells; type: functional
[10] = Ratio of compound IC50 to KU135 IC50 for human LNCaP-LN3 cells; type: functional

Chain of Heat shock protein HSP 90-beta (Homo sapiens) (P08238 whole entry): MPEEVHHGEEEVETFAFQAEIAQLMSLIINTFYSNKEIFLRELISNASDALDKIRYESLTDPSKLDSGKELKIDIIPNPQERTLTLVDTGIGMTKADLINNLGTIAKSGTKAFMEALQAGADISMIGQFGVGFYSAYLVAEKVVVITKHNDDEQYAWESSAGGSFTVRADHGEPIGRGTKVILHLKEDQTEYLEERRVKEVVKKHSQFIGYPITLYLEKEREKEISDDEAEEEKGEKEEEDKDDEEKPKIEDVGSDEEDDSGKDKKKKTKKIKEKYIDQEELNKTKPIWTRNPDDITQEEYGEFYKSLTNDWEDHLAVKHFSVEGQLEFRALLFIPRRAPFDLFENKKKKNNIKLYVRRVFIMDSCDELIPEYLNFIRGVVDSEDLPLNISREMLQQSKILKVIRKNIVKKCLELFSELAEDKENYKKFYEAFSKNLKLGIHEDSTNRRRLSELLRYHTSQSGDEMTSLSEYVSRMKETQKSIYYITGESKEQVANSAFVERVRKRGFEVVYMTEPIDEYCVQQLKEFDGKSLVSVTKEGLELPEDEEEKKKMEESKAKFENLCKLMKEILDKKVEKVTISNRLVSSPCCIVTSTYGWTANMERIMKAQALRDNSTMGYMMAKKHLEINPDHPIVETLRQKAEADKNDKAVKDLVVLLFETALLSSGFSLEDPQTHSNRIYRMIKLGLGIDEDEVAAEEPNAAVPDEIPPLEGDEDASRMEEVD

| SMILES | Activity [1] | Activity [2] | Activity [6] | Activity [7] | Activity (LNCaP [4]) | Activity [8] | also measured |
| --- | --- | --- | --- | --- | --- | --- | --- |
| CO[C@@H]1[C@@H](O)[C@@H](O)[C@H](Oc2ccc3cc(NC(C)=O)c(=O)oc3c2)OC1(C)C | inactive | Active |  |  |  |  |  |
| CO[C@@H]1[C@@H](O)[C@@H](O)[C@H](Oc2ccc3cc(NC(=O)CCCCCCC(=O)Nc4cc5ccc(O[C@H]6OC(C)(C)[C@@H](OC)[C@H](O)[C@@H]6O)cc5oc4=O)c(=O)oc3c2C)OC1(C)C | inactive | Active |  |  |  |  |  |
| CO[C@@H]1[C@@H](OC(N)=O)[C@@H](O)[C@H](Oc2ccc3c(O)c(NC(=O)c4ccc(O)c(CC=C(C)C)c4)c(=O)oc3c2C)OC1(C)C [NOVOBIOCIN] | inactive | Active |  |  |  |  | Activity [3]: Active; IC50 (LNCaP [4]): 420 nM; Activity [5]: inactive |
| O=C(O)CCc1nn(Cc2ccc(Cl)cc2Cl)c2cc(C(F)(F)F)ccc12 | inactive |  | Dose-dependent effect | Active | inactive | Active |  |
| CC(=O)O[C@@H]1C[C@H]2C(C)(C)C(=O)C=C[C@]2(C)[C@H]2CC[C@@]3(C)[C@H](c4ccoc4)OC(=O)[C@H]4O[C@]43[C@@]21C | inactive |  | Dose-dependent effect | Active | inactive | Active |  |
| CC1=C(O)C(=O)C=C2C1=CC=C1[C@@]2(C)CC[C@@]2(C)[C@@H]3C[C@](C)(C(=O)O)CC[C@]3(C)CC[C@]12C | inactive |  | Dose-dependent effect | Active | inactive | Active |  |
| CO[C@@H]1[C@@H](OC(=O)c2ccc(C)[nH]2)[C@@H](O)[C@@H](Oc2ccc3c(O)c(NC(=O)c4c[nH]c(C(=O)Nc5c(O)c6ccc(O[C@H]7OC(C)(C)[C@H](OC)[C@@H](OC(=O)c8ccc(C)[nH]8)[C@H]7O)c(C)c6oc5=O)c4C)c(=O)oc3c2C)OC1(C)C | inactive | Active |  |  | inactive |  |  |
| COc1cccc(-c2cc(C(=O)Nc3cc4cc(OC)c(OC(C)=O)c(C)c4oc3=O)ccc2OC)c1 | inactive | Active |  |  |  |  | Activity [3]: Active; Ratio IC50 (LNCaP [9]): 1000; Ratio IC50 [10]: 1000 |
| CO[C@@H]1[C@@H](O)[C@@H](O)[C@H](Oc2ccc3cc(NC(C)=O)c(=O)oc3c2C)OC1(C)C | inactive | Active |  |  |  |  |  |
| COc1cccc(-c2cc(C(=O)Nc3cc4ccc(O[C@@H]5OC(C)(C)[C@H](OC)[C@@H](O)[C@H]5O)c(OC)c4oc3=O)ccc2OC)c1 | inactive | Active |  |  | inactive |  |  |
